Values after ≈ are worked out from the molar mass of the structure shown.
Legend:
Staphylococcus aureus [1] = assay: Antibacterial activity against Staphylococcus aureus ATCC 25923 assessed as inhibition zone diameter after 24 hrs […]; format: functional
Summary of the method: (§1)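 Disc diffusion on nutrient agar. Inoculum 1-2 × 10^7 c.f.u/ml (0.5 McFarland) spread over the plate surface. Sterile 6.25 mm filter-paper discs soaked in a known concentration of compound. Solvent and growth controls included. Plates incubated inverted 24 h at 37 °C, then inhibition zone diameter measured in mm. Ciprofloxacin reference.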

Talaromyces marneffei [2] = assay: Antifungal activity against Penicillium marneffei after 48 hrs […]; format: functional
Aspergillus fumigatus [3] = assay: Antifungal activity against Aspergillus fumigatus assessed as inhibition zone diameter […] by agar dilution method; format: functional
Summary of the method: (§2)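 Compounds in DMSO placed in punched wells on Sabouraud agar (peptone, glucose, agar, pH 5.7) lawned with saline spore suspension. Plates pre-dried 1 h at 37 °C. Controls in triplicate, incubation at 37 °C for 3-4 days, then inhibition zone diameter read in mm. Amphotericin B reference.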

Pseudomonas aeruginosa [4] = assay: Antibacterial activity against Pseudomonas aeruginosa ATCC 27853 assessed as inhibition zone diameter after 24 hrs […]; format: functional; summary of the method: as §1
Aspergillus flavus [5] = assay: Antifungal activity against Aspergillus flavus after 48 hrs […]; format: functional
Candida albicans [6] = assay: Antifungal activity against Candida albicans after 48 hrs […]; format: functional
Aspergillus flavus [7] = assay: Antifungal activity against Aspergillus flavus assessed as inhibition zone diameter […] by agar dilution method; format: functional; summary of the method: as §2
Aspergillus fumigatus [8] = assay: Antifungal activity against Aspergillus fumigatus after 48 hrs […]; format: functional
[9] = system: Trichophyton mentagrophytes; assay: Antifungal activity against Trichophyton mentagrophytes after 48 hrs […]; format: functional
Talaromyces marneffei [10] = assay: Antifungal activity against Penicillium marneffei assessed as inhibition zone diameter […] by agar dilution method; format: functional; summary of the method: as §2
[11] = system: Trichophyton mentagrophytes; assay: Antifungal activity against Trichophyton mentagrophytes assessed as inhibition zone diameter […] by agar dilution method; format: functional; summary of the method: as §2
Klebsiella pneumoniae [12] = assay: Antibacterial activity against Klebsiella pneumoniae after 24 hrs by broth dilution technique; format: functional
Summary of the method: (§3)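 MIC by broth dilution in nutrient broth with logarithmic serial twofold dilutions of compound. Inoculum approx. 5×10^5 c.f.u actively dividing bacteria. Incubated 24 h at 37 °C, growth monitored visually and spectrophotometrically. MIC taken as the lowest concentration (highest dilution) arresting growth. Ciprofloxacin reference.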

Streptococcus pyogenes [13] = assay: Antibacterial activity against Streptococcus pyogenes after 24 hrs by broth dilution technique; format: functional; summary of the method: as §3
Candida albicans [14] = assay: Antifungal activity against Candida albicans assessed as inhibition zone diameter […] by agar dilution method; format: functional; summary of the method: as §2
Staphylococcus aureus [15] = assay: Antibacterial activity against Staphylococcus aureus ATCC 25923 after 24 hrs by broth dilution technique; format: functional; conditions: ATCC 25923, 24 h; summary of the method: as §3
Streptococcus pyogenes [16] = assay: Antibacterial activity against Streptococcus pyogenes assessed as inhibition zone diameter after 24 hrs by disc diffusion method
Pseudomonas aeruginosa [17] = assay: Antibacterial activity against Pseudomonas aeruginosa ATCC 27853 after 24 hrs by broth dilution technique; format: functional; conditions: ATCC 27853, 24 h; summary of the method: as §3
Escherichia coli = assay: Antibacterial activity against Escherichia coli ATCC 25922 after 24 hrs by broth dilution technique; format: functional; conditions: ATCC 25922, 24 h; summary of the method: as §3
Klebsiella pneumoniae [18] = assay: Antibacterial activity against Klebsiella pneumoniae assessed as inhibition zone diameter after 24 hrs […]; format: functional; summary of the method: as §1

Row | MIC (Talaromyces marneffei [2]) [µg/mL] | MIC (Aspergillus flavus [5]) [µg/mL] | MIC (Candida albicans [6]) [µg/mL] | MIC (Aspergillus fumigatus [8]) [µg/mL] | MIC [9] [µg/mL] | MIC (Klebsiella pneumoniae [12]) [µg/mL] | MIC (Streptococcus pyogenes [13]) [µg/mL] | MIC (Staphylococcus aureus [15]) [µg/mL] | MIC (Pseudomonas aeruginosa [17]) [µg/mL] | MIC (Escherichia coli) [µg/mL] | Compound | inhibition zone (IZ) (Staphylococcus aureus [1]) [mm] | inhibition zone (IZ) (Aspergillus fumigatus [3]) [mm] | inhibition zone (IZ) (Pseudomonas aeruginosa [4]) [mm] | inhibition zone (IZ) (Aspergillus flavus [7]) [mm] | inhibition zone (IZ) (Talaromyces marneffei [10]) [mm] | inhibition zone (IZ) [11] [mm] | inhibition zone (IZ) (Candida albicans [14]) [mm] | inhibition zone (IZ) (Streptococcus pyogenes [16]) [mm] | inhibition zone (IZ) (Klebsiella pneumoniae [18]) [mm]
1 | 6.25 (≈ 13.4 µM) | 25 (≈ 53.8 µM) | 12.5 (≈ 26.9 µM) | 12.5 (≈ 26.9 µM) | 12.5 (≈ 26.9 µM) | 6.25 (≈ 13.4 µM) | 6.25 (≈ 13.4 µM) | 6.25 (≈ 13.4 µM) | 6.25 (≈ 13.4 µM) | 6.25 (≈ 13.4 µM) | Nn1c(SCC(=O)Nc2ccc(F)c(Cl)c2)nnc1-c1cc(F)c(Cl)cc1Cl | 24 | 16 | 31 | 8 | 20 | 11 | 15 | 23 | 20
2 | 6.25 (≈ 13 µM) | 6.25 (≈ 13 µM) | 6.25 (≈ 13 µM) | 6.25 (≈ 13 µM) | 6.25 (≈ 13 µM) | 6.25 (≈ 13 µM) | 6.25 (≈ 13 µM) | 6.25 (≈ 13 µM) | 6.25 (≈ 13 µM) | 6.25 (≈ 13 µM) | Nn1c(SCC(=O)Nc2ccccc2C(F)(F)F)nnc1-c1cc(F)c(Cl)cc1Cl | 25 | 19 | 29 | 21 | 22 | 18 | 19 | 22 | 20
3 | 12.5 (≈ 28 µM) | 25 (≈ 56 µM) | 12.5 (≈ 28 µM) | 12.5 (≈ 28 µM) | 25 (≈ 56 µM) | 12.5 (≈ 28 µM) | 25 (≈ 56 µM) | 12.5 (≈ 28 µM) | 12.5 (≈ 28 µM) | 12.5 (≈ 28 µM) | Nn1c(SCC(=O)Nc2ccc(Cl)cc2)nnc1-c1cc(F)c(Cl)cc1Cl | 17 | 15 | 18 | 10 | 17 | 8 | 12 | 10 | 12
4 | 12.5 (≈ 26 µM) | 6.25 (≈ 13 µM) | 12.5 (≈ 26 µM) | 12.5 (≈ 26 µM) | 25 (≈ 52 µM) | 6.25 (≈ 13 µM) | 6.25 (≈ 13 µM) | 6.25 (≈ 13 µM) | 12.5 (≈ 26 µM) | 12.5 (≈ 26 µM) | Nn1c(SCC(=O)Nc2c(Cl)cccc2Cl)nnc1-c1cc(F)c(Cl)cc1Cl | 18 | 15 | 23 | 17 | 13 | 10 | 12 | 19 | 21
5 | 6.25 (≈ 12.1 µM) | 6.25 (≈ 12.1 µM) | 6.25 (≈ 12.1 µM) | 6.25 (≈ 12.1 µM) | 6.25 (≈ 12.1 µM) | 6.25 (≈ 12.1 µM) | 6.25 (≈ 12.1 µM) | 6.25 (≈ 12.1 µM) | 6.25 (≈ 12.1 µM) | 6.25 (≈ 12.1 µM) | Nn1c(SCC(=O)Nc2cc(Cl)c(Cl)cc2Cl)nnc1-c1cc(F)c(Cl)cc1Cl | 22 | 21 | 30 | 25 | 23 | 19 | 20 | 25 | 21
6 | 12.5 (≈ 28.4 µM) | 12.5 (≈ 28.4 µM) | 6.25 (≈ 14.2 µM) | 6.25 (≈ 14.2 µM) | 6.25 (≈ 14.2 µM) | 12.5 (≈ 28.4 µM) | 6.25 (≈ 14.2 µM) | 6.25 (≈ 14.2 µM) | 12.5 (≈ 28.4 µM) | 12.5 (≈ 28.4 µM) | Cc1cccc(NC(=O)CSc2nnc(-c3cc(F)c(Cl)cc3Cl)n2N)c1C | 20 | 20 | 20 | 15 | 15 | 16 | 18 | 24 | 17
7 | 6.25 (≈ 14.5 µM) | 6.25 (≈ 14.5 µM) | 6.25 (≈ 14.5 µM) | 6.25 (≈ 14.5 µM) | 6.25 (≈ 14.5 µM) | 6.25 (≈ 14.5 µM) | 6.25 (≈ 14.5 µM) | 6.25 (≈ 14.5 µM) | 6.25 (≈ 14.5 µM) | 6.25 (≈ 14.5 µM) | Nn1c(SCC(=O)Nc2ccc(F)cc2)nnc1-c1cc(F)c(Cl)cc1Cl | 23 | 19 | 30 | 21 | 24 | 17 | 19 | 22 | 21
8 | 6.25 (≈ 14.7 µM) | 6.25 (≈ 14.7 µM) | 6.25 (≈ 14.7 µM) | 6.25 (≈ 14.7 µM) | 6.25 (≈ 14.7 µM) | 6.25 (≈ 14.7 µM) | 6.25 (≈ 14.7 µM) | 6.25 (≈ 14.7 µM) | 6.25 (≈ 14.7 µM) | 6.25 (≈ 14.7 µM) | Cc1ccc(NC(=O)CSc2nnc(-c3cc(F)c(Cl)cc3Cl)n2N)cc1 | 25 | 20 | 31 | 22 | 23 | 18 | 18 | 22 | 20

Continued, molecule first:

Row | Compound | MIC (Talaromyces marneffei [2]) [µg/mL] | MIC (Aspergillus flavus [5]) [µg/mL] | MIC (Candida albicans [6]) [µg/mL] | MIC (Aspergillus fumigatus [8]) [µg/mL] | MIC [9] [µg/mL] | MIC (Klebsiella pneumoniae [12]) [µg/mL] | MIC (Streptococcus pyogenes [13]) [µg/mL] | MIC (Staphylococcus aureus [15]) [µg/mL] | MIC (Pseudomonas aeruginosa [17]) [µg/mL] | MIC (Escherichia coli) [µg/mL] | inhibition zone (IZ) (Staphylococcus aureus [1]) [mm] | inhibition zone (IZ) (Aspergillus fumigatus [3]) [mm] | inhibition zone (IZ) (Pseudomonas aeruginosa [4]) [mm] | inhibition zone (IZ) (Aspergillus flavus [7]) [mm] | inhibition zone (IZ) (Talaromyces marneffei [10]) [mm] | inhibition zone (IZ) [11] [mm] | inhibition zone (IZ) (Candida albicans [14]) [mm] | inhibition zone (IZ) (Streptococcus pyogenes [16]) [mm] | inhibition zone (IZ) (Klebsiella pneumoniae [18]) [mm]
9 | Cc1ccc(NC2=Nn3c(nnc3-c3cc(F)c(Cl)cc3Cl)SC2)cc1 | 6.25 (≈ 15.3 µM) | 6.25 (≈ 15.3 µM) | 6.25 (≈ 15.3 µM) | 6.25 (≈ 15.3 µM) | 6.25 (≈ 15.3 µM) | 6.25 (≈ 15.3 µM) | 6.25 (≈ 15.3 µM) | 6.25 (≈ 15.3 µM) | 6.25 (≈ 15.3 µM) | 6.25 (≈ 15.3 µM) | 21 | 20 | 29 | 19 | 23 | 17 | 18 | 23 | 21
10 | Fc1cc(-c2nnc3n2N=C(Nc2cc(Cl)c(Cl)cc2Cl)CS3)c(Cl)cc1Cl | 6.25 (≈ 12.6 µM) | 6.25 (≈ 12.6 µM) | 6.25 (≈ 12.6 µM) | 6.25 (≈ 12.6 µM) | 6.25 (≈ 12.6 µM) | 6.25 (≈ 12.6 µM) | 6.25 (≈ 12.6 µM) | 6.25 (≈ 12.6 µM) | 6.25 (≈ 12.6 µM) | 6.25 (≈ 12.6 µM) | 24 | 19 | 32 | 23 | 24 | 18 | 20 | 23 | 20
11 | Fc1cc(-c2nnc3n2N=C(Nc2ccccc2C(F)(F)F)CS3)c(Cl)cc1Cl | 6.25 (≈ 13.5 µM) | 6.25 (≈ 13.5 µM) | 6.25 (≈ 13.5 µM) | 6.25 (≈ 13.5 µM) | 6.25 (≈ 13.5 µM) | 6.25 (≈ 13.5 µM) | 6.25 (≈ 13.5 µM) | 6.25 (≈ 13.5 µM) | 6.25 (≈ 13.5 µM) | 6.25 (≈ 13.5 µM) | 22 | 21 | 30 | 21 | 21 | 17 | 18 | 23 | 21
12 | Cc1cccc(C)c1NC1=Nn2c(nnc2-c2cc(F)c(Cl)cc2Cl)SC1 | 12.5 (≈ 29.6 µM) | 6.25 (≈ 14.8 µM) | 12.5 (≈ 29.6 µM) | 25 (≈ 59.2 µM) | 6.25 (≈ 14.8 µM) | 12.5 (≈ 29.6 µM) | 6.25 (≈ 14.8 µM) | 6.25 (≈ 14.8 µM) | 6.25 (≈ 14.8 µM) | 12.5 (≈ 29.6 µM) | 23 | 10 | 15 | 24 | 12 | 19 | 15 | 21 | 12
13 | Fc1cc(-c2nnc3n2N=C(Nc2ccc(Cl)cc2)CS3)c(Cl)cc1Cl | 12.5 (≈ 29.2 µM) | 6.25 (≈ 14.6 µM) | 6.25 (≈ 14.6 µM) | 6.25 (≈ 14.6 µM) | 12.5 (≈ 29.2 µM) | 6.25 (≈ 14.6 µM) | 6.25 (≈ 14.6 µM) | 6.25 (≈ 14.6 µM) | 6.25 (≈ 14.6 µM) | 6.25 (≈ 14.6 µM) | 24 | 18 | 32 | 20 | 15 | 11 | 16 | 25 | 20

From ChEMBL document CHEMBL1149770, “Synthesis and antimicrobial studies of novel dichlorofluorophenyl containing aminotriazolothiadiazines” (2008)
